Screening results as filed in PubChem BioAssay.
Compounds with a hit are over-represented: about 0.81% of the library has one in this group of screens.
TNAP act hiacc = TNAP (human) activation, high acceptor; P05186; purified TNAP, CDP-star luminescence, 1 M DEA, 30 min; hits give high values; 0 = EDTA background, 1 = DMSO-only activity; activation factor at 20 µM; 200,000 tested, under 10 active;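 active means activation factor at least 2 at 20 µM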
Target sequence (P05186 whole entry, looked up): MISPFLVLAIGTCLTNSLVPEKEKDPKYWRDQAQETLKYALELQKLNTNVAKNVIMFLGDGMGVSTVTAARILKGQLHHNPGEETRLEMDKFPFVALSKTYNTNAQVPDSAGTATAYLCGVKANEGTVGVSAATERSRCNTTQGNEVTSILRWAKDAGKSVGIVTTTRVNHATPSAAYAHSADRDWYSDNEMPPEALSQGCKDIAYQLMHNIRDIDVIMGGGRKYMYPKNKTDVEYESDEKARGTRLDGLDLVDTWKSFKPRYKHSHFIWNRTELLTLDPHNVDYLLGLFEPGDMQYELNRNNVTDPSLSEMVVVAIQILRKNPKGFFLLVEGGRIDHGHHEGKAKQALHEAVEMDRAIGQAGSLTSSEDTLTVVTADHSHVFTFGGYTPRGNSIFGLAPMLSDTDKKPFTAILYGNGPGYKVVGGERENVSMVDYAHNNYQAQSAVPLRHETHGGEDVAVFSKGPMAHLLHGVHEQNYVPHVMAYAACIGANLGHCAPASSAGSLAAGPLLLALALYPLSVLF
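system = human TNAP | amount = enzyme diluted 1/800 final | reagent = 100 µM CDP-star substrate | signal = luminescent substrate turnover signal | dosing = one dose, 20 µM | benchmarks = EDTA negative control, DMSO positive control | measure = activation factor | timing = 30 min reaction, room temperature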
TNAP inh hiacc = blocks human TNAP under high phosphate acceptor concentration; P05186; purified TNAP, CDP-star luminescence, 1 M DEA; inhibition, % at 20 µM; hit rate 0.03% among 200,000;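 active means over 50% inhibition of tissue-nonspecific alkaline phosphatase at 20 µM in the single-dose screen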;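 further: plate controls were DMSO wells for no effect and EDTA-quenched wells as full inhibition for full effect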
TNF death inh = inhibitors of TNF-alpha induced necroptosis in Jurkat FADD-/- cells. Jurkat FADD-/- TNF necroptosis rescue, ATP luminescence, 24 h; 0 = TNF only, 100 = no-TNF cells. activation (protection from cell death), % at 10 µM. hit rate 0.068% among 220,000. AID 463075;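 active means activation, meaning protection from cell death, of at least 50% relative to plate controls; inactive means activation below 50%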;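 further: necroptosis triggered by 40 ng/mL TNF-alpha added together with compound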
SDO1 yeast rescue = sdo1-depleted yeast growth rescue | S. cerevisiae sdo1-depleted JHY4D growth rescue, OD600 30 h; hits give high values; pdr5 snq2 efflux-pump mutant strain | AID 817 | z-score at 10 µM | hit rate 0.21% among 140,000;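 active means z-score above 3 at both the 24 hr and the 30 hr optical density reads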;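 further: z-score against mean and SD of all compound wells on the same plate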
L929 necroptosis = blocks zVAD induced death of L929 cells; L929 zVAD necroptosis rescue, ATP luminescence, 24 h; with zVAD 60 µM; viability rescue, % at 10 µM; hit rate 0.38% among 220,000; AID 1377;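 active means activation, scaled between plate controls, above about 75%, limit read from the data; inactive means activation under that limit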;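 further: 0% = zVAD with DMSO and 100% = DMSO alone without zVAD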
TNAP inh noacc = TNAP (human) inhibition, acceptor-free conditions. P05186. purified TNAP, CDP-star luminescence, 30 min. inhibition, % at 20 µM. hit rate 0.26% among 200,000. AID 1012;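 active means tissue-nonspecific alkaline phosphatase inhibition above about 50% at 20 µM in the single-dose screen, limit read from the data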;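 further: 0% = DMSO negative control and 100% = EDTA positive control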
zVAD death conf = confirmed blocker of zVAD induced death in L929 cells | hit rate 16% among 760 | shares compounds with L929 necroptosis | activation (protection from necroptosis), % at 10 µM | L929 zVAD-induced necroptosis rescue, ATP luminescence, 24 h;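 active means mean protection from necroptosis of at least 50% over duplicate tests; inactive means mean protection below 50%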;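 further: 0% = cells with zVAD alone and 100% = vehicle cells without zVAD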
Numbers without * were called inactive; . = no result shown.

SMILES	TNAP act hiacc	TNAP inh hiacc	TNF death inh	SDO1 yeast rescue	L929 necroptosis	TNAP inh noacc	zVAD death conf
Nc1ccc(Nc2ccccc2N)cc1	0.8	15.6	-17.0	-0.13	8.6	24.4	.
CCOC(=O)c1ccc(NC(=O)CSc2ccc(-c3ccncc3)nn2)cc1	1	1.0	2.2	.	1.2	7.4	.
c1ccc(-c2nc(-c3ccccn3)no2)cc1	1	0.5	-10.9	0.91	.	-3.9	.
CCOC(=O)CCC(=O)NNC(=O)c1ccc(NC(=O)c2ccccc2)cc1	1.1	-6.1	-0.6	.	75.4*	0.7	12.4
Oc1[nH]c2ccccc2c1C=Nc1ccccc1	.	.	-4.2	.	67.2	.	.
CCNc1nc(NCC)nc(Oc2ccc(N)cc2)n1	1	-2.1	-0.4	0.71	77.6*	-3.7	29.9
O=C(c1ccc([N+](=O)[O-])cc1)n1nc(-c2ccccc2)nc1NCc1ccccc1	1.1	-7.9	-1.2	-0.83	47.6	23.1	.
CCn1c(=O)c(-c2nc3ccccc3[nH]2)c(O)c2ccccc21	1	3.3	-0.7	.	80.5*	1.7	1.4
CC(=O)c1cnc(Nc2ccc(C)cc2)s1	0.9	6.2	14.2	.	84.1*	-1.6	3.3
NC(=O)c1c(-c2ccccc2)oc2ccc(O)cc12	1	-4.0	-0.1	0.6	84.8*	-7.9	39.6
CC(C)c1ccc(NC(=O)c2sccc2-n2cccc2)cc1	1	3.1	3.0	.	83.6*	-3.6	25.4
CC(C)c1nnc(NC(=O)Cc2ccc(Br)cc2)s1	1	-2.4	1.9	-0.38	.	-4.8	.
CC(OC(=O)CN1C(=O)C2C3C=CC(C4CC34)C2C1=O)C(=O)c1ccccc1 (stereo unspecified)	.	.	0.2	.	0.9	.	.
O=c1/c(=C\c2ccc(F)cc2)sc2n1CCCN=2	1	-2.8	-0.7	.	75.8*	-10.3	0.0
Cc1ccc(NC(=O)CSc2ccc(-c3cccnc3)nn2)cc1Cl	1	-0.4	1.2	.	81.5*	-4.9	0.8
CN(Cc1cn[nH]c1-c1ccc(-c2ccccc2)cc1)CC1CCOCC1	.	.	3.1	.	0.4	.	.
Cc1c(Br)cccc1NC(=O)c1sccc1-n1cccc1	1	-2.6	0.8	-0.67	0.6	-11.1	.
CCCC(=O)n1nc(-c2cccnc2)nc1NCc1ccccc1	1	-3.1	2.1	.	79.1*	8.4	1.2
CC1Cc2ccccc2N1C(=O)CO/N=C/c1ccc(OC(F)F)cc1 (stereo unspecified)	1.1	-5.3	3.5	-0.45	1.2	-9.8	.
O=C(Nc1ccc(N2CCOCC2)cc1)c1cc2c(s1)CCCCC2	1.1	-5.6	2.7	.	75.3*	-12.0	4.6
COc1cccc(/C=N\NC(=O)c2ccc(Cn3cc(Br)c([N+](=O)[O-])n3)o2)c1O	1	-0.2	-8.9	.	58.0	-40.2	.
CCOC(=O)c1c(N)nn(C(=O)c2ccccc2F)c1-c1ccc(OC)cc1	1.1	-7.1	0.2	.	77.8*	-9.5	0.0
COc1ccc(CC(=O)Nc2nnc(C(C)C)s2)cc1	1	0.1	1.8	.	81.5*	-3.1	1.2
Cc1cccc(NC(=O)Nc2ccc([N+](=O)[O-])cc2)n1	1	-4.0	-0.5	.	76.5*	-11.3	40.0
CCOC(=O)c1c(N)nn(C(=O)C(C)(C)C)c1-c1ccccc1	1	-1.1	-1.4	-1.09	0.1	-6.8	.
SMILES	TNAP act hiacc	TNAP inh hiacc	TNF death inh	SDO1 yeast rescue	L929 necroptosis	TNAP inh noacc	zVAD death conf
Cc1ccc(-c2nnc(Nc3ccc4c(c3)OCO4)c3ccccc23)cc1S(=O)(=O)NC(C)C	1	-2.9	0.5	-0.34	0.5	-19.7	.
CCN(CC)c1ccc(N/C(N)=N/c2nc(C(F)(F)F)cc(=O)[nH]2)cc1	1	-3.6	-1.9	.	91.2*	-21.0	0.3
CCN(CC)CCOc1c(Br)ccc2c1sc1nc3n(c(=O)c12)CCC3	1.1	-5.7	-6.5	0.05	80.5*	-6.9	21.0
Cc1ccnc2nc(C(=O)NCc3cccs3)nn12	1	3.3	-0.6	0.65	0.7	-1.1	.
COc1ccc(-c2nn(-c3ccccc3C)cc2CNC(C)c2cn(C)nc2C)cc1F (stereo unspecified)	1	-0.9	2.1	.	1.6	-5.7	.
CCCC(=O)OCC(=O)Nc1ccc2[nH]c(=O)[nH]c2c1	1	-2.6	-1.0	.	0.7	-9.6	.
c1ccc(CNc2ncnc3scc(-c4cccs4)c23)nc1	1.1	-5.8	-5.6	.	55.2	-7.7	.
O=c1/c(=C/c2ccc(O)cc2)sc2n1CCCN=2	1	4.1	-5.0	0.71	3.9	3.4	.
O=C(c1cccc([N+](=O)[O-])c1)n1nc(-c2ccccc2)nc1NCc1ccccc1	1	-4.1	4.1	0.88	80.3*	25.7	3.1
CCC(C)c1ccc(OCC(=O)Nc2ccc3[nH]c(=O)[nH]c3c2)cc1 (stereo unspecified)	1	-2.3	1.8	1.26	77.9*	-15.6	40.2
Nc1cc(C(=O)OCC(=O)NC(c2ccccc2)c2ccccc2)ccc1Cl	0.9	8.0	-0.9	-0.84	85.0*	-3.3	35.6
CCOc1ccccc1-n1c(SCC(=O)Nc2ccc(CC)cc2)nc2n[nH]c(C)c2c1=N	1	-3.8	-2.5	0.48	80.2*	-24.4	43.2
Cc1cccc(C)c1NC(=O)COC(=O)CCC(=O)c1cccs1	1	1.3	0.4	.	0.7	-4.7	.
Cc1ccc(/C=N/Nc2ncnc3nc[nH]c23)cc1	.	.	-6.6	.	71.4	.	.
O=C(Nc1nsc(-c2ccccc2)n1)c1cccs1	1	-4.6	-0.7	0.58	75.3*	-5.3	0.2
O=c1c(O)c(-c2ccc3c(c2)OCO3)oc2ccccc12	1	-4.1	-1.4	-0.36	76.9*	-7.6	0.8
CN=C1S/C(=C/c2cn(CC(=O)OC)c3ccccc23)C(=O)N1C	.	.	-1.6	.	67.1	.	.
O=C(COC(=O)c1ccc(O)cc1)Nc1ccc(Cl)cc1	1	-4.1	1.7	.	77.7*	-3.1	20.9
CC(C)(C)c1cc(Cc2ccccc2)[nH]n1	1	-2.8	0.6	-0.36	0.2	2.6	.
CN=C1S/C(=C\c2cn(CC(=O)OC)c3ccccc23)C(=O)N1C	1	-4.7	0.7	.	75.4*	-17.1	-0.2
N#Cc1cc2c(nc1SCC(=O)Nc1sc3c(c1C#N)CCC3)CCCCCC2	1.1	-5.3	5.9	-1.21	0.1	-10.7	.
C/C(=N\OCc1ccc(C#N)cc1)c1cc2ccccc2o1	.	.	0.7	.	78.4*	.	1.5
CC(=O)/C=C(\C)Nc1ccccc1O	.	.	12.3	.	81.2*	.	8.6
COc1ccc(Nc2ccccc2N)cc1	0.9	5.1	-8.7	.	91.6*	2.7	23.6
